Experimental data of several laboratories.
Target: Serine/threonine-protein kinase MRCK alpha (CDC42BPA, Homo sapiens, UniProt Q5VT25)

CCS(=O)(=O)c1cc2cc(C[C@](O)(CC(C)(C)c3ccc(F)cc3C(N)=O)C(F)(F)F)[nH]c2cn1  remaining binding (cell-free assay, competition with immobilised ligand; 1 µM): 89%
CCN(CC)CCNC(=O)c1c(C)[nH]c(/C=C2\C(=O)Nc3ccc(F)cc32)c1C  inhibition (enzyme activity, inhibitor; 10 µM): 10%
Nc1cnc(N2CCc3cc(S(=O)(=O)Nc4c(F)cc(Cl)cc4F)cc(N4CCCC4=O)c32)nc1  remaining binding (cell-free assay, competition with immobilised ligand; 1 µM): 100%
Cc1ccc(C(=O)Nc2ccc(CN3CCN(C)CC3)c(C(F)(F)F)c2)cc1C#Cc1cnc2cccnn12  remaining activity (enzyme activity, inhibitor; 23.5 nM): 99%
CC(C)(C)c1nc(-c2cccc(NS(=O)(=O)c3c(F)cccc3F)c2F)c(-c2ccnc(N)n2)s1  remaining activity (enzyme activity, inhibitor, radiometric; 1 µM): 88%
Nc1ncnc2occ(-c3ccc(NC(=O)Nc4cc(C(F)(F)F)ccc4F)cc3)c12  remaining activity (enzyme activity, inhibitor; 20 µM): 0.05%
Cc1ccc(Nc2nccc(N(C)c3ccc4c(C)n(C)nc4c3)n2)cc1S(N)(=O)=O  inhibition (enzyme activity, inhibitor; 0.3 µM): 9%
O=C(Nc1cnn(-c2csc(C(=O)NC3COC3)c2)c1)Nc1c(F)cccc1Cl  remaining activity (enzyme activity, inhibitor; 5 µM): 99%
Cc1cc(NC(=O)c2cccc3cc(-c4cccc5[nH]nc(N)c45)ccc23)ccc1F  activity vs control (enzyme activity, inhibitor; 0.1 µM): 92%
O=C(NS(=O)(=O)c1ccc(NCC2CCOCC2)c([N+](=O)[O-])c1)c1ccc(N2CCN(Cc3ccc(C(F)(F)F)cc3-c3ccc(Cl)cc3)CC2)cc1Oc1cnc2[nH]ccc2c1  remaining binding (cell-free assay, competition with immobilised ligand; 1 µM): 96%
O=C1NC(=O)c2cc(Nc3ccc(F)cc3)c(Nc3ccc(F)cc3)cc21  remaining signal (cell-free assay, inhibitor; 0.5 µM): 92.3%
COc1ccc2cc(OCC3(C(=O)O)CN(C(=O)c4ccc(F)cc4)C3)ccc2c1  remaining binding (cell-free assay, competition with immobilised ligand; 1 µM): 100%
Cc1cnc(NC2CCOCC2)nc1-n1cnc(C(=O)NC(CN)c2cc(F)cc(Cl)c2)c1 (centres unmarked)  remaining activity (enzyme activity, inhibitor, radiometric; 1 µM): 64%
COc1cc2ncnc(Nc3ccc(Oc4ccccc4)cc3C)c2cc1OC  inhibition (enzyme activity, inhibitor; 1 µM): 6%
CN1CC(Oc2cnc(C#N)cc2-c2ccn3nc(NC(=O)C4CC4)cc3c2)C1  inhibition (enzyme activity, inhibitor; 1 µM): -14%
CNC(=O)c1cc(Oc2ccc(NC(=O)Nc3ccc(Cl)c(C(F)(F)F)c3)cc2)ccn1  inhibition (enzyme activity, inhibitor; 10 µM): 2%
CS(=O)(=O)CCNCc1ccc(-c2ccc3ncnc(Nc4ccc(OCc5cccc(F)c5)c(Cl)c4)c3c2)o1  remaining signal (cell-free assay; 0.5 µM): 88.2%
CN(C)c1ncnc(-c2ccc3nc(Nc4cc(CN5CCN(C(=O)CC(F)(F)F)CC5)ccn4)[nH]c3c2)c1Cl  remaining binding (cell-free assay, competition with immobilised ligand; 1 µM): 100%
CCCOc1ccc(OC)c(F)c1C(=O)c1ccc(C(=O)N[C@@H]2CNC[C@H]2NC(=O)c2ccc3[nH]ncc3c2)cc1  remaining activity (enzyme activity, inhibitor; 0.5 µM): 27%
c1ccc(N2CCN(Cc3nc4ccccc4[nH]3)CC2)nc1  remaining binding (cell-free assay, competition with immobilised ligand; 1 µM): 100%
CC/C(=N\NC(=O)NCc1cccc(O)c1)c1ccc(O)c(C)c1O  inhibition (enzyme activity, inhibitor; 0.1 µM): 49.7%
N#Cc1ccc(Nc2ccc3[nH]c(=O)[nH]c3c2)c(Cl)c1  remaining binding (cell-free assay, competition with immobilised ligand; 1 µM): 100%
CCOc1cc(-c2nncn2C)ccc1Nc1ncc2cc(C)nc(NCC(C)(C)C)c2n1  inhibition (enzyme activity, inhibitor, FRET; 1 µM): < 15%
